Reference: ChEMBL document CHEMBL4138069, “Design, synthesis, molecular-docking and antimycobacterial evaluation of some novel 1,2,3-triazolyl xanthenones” (Medchemcomm, 2017)
In brackets after ≈: the same amount, converted by molar mass.

Tests used:
[1] = tested on: Mycobacterium tuberculosis; assay: Antimycobacterial activity against Mycobacterium tuberculosis H37Rv ATCC 27294 assessed as inhibition of bacterial growth incubated for 28 days; format: functional; settings: H37Rv ATCC 27294, 672 h
In short: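 Agar dilution in Middlebrook 7H11 with OADC, two-fold dilutions at final 50 to 0.78 μg mL–1. Inoculum from fresh 7H11 slants, adjusted to 1 mg mL–1 wet weight in 0.05% Tween 80 saline, diluted 10–2 to about 10^7 cfu mL–1; 5 μL spotted per tube. Incubated at 37 °C. MIC = lowest concentration giving complete growth inhibition, read at 28 days, in triplicate.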

Staphylococcus aureus = assay: Antibacterial activity against Staphylococcus aureus MTCC 96 by agar dilution method; format: functional
In short: (§1)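 Minimum inhibitory concentration measured by agar dilution against three Gram-positive and three Gram-negative MTCC strains; read out as MIC.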

Bacillus subtilis = assay: Antibacterial activity against Bacillus subtilis MTCC 121 by agar dilution method; format: functional; in short: as §1
Bacillus cereus = assay: Antibacterial activity against Bacillus cereus MTCC 430 by agar dilution method; format: functional; in short: as §1
Escherichia coli = assay: Antibacterial activity against Escherichia coli MTCC 1652 by agar dilution method; format: functional; in short: as §1
Pseudomonas aeruginosa = assay: Antibacterial activity against Pseudomonas aeruginosa MTCC 741 by agar dilution method; format: functional; in short: as §1
Klebsiella aerogenes = assay: Antibacterial activity against Enterobacter aerogenes MTCC 111 by agar dilution method; format: functional; in short: as §1
Aspergillus niger = assay: Antifungal activity against Aspergillus niger MTCC 282; format: functional
In short: (§2)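 Antifungal read-out was MIC in μg mL–1, with fluconazole as the reference drug.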

Candida albicans = assay: Antifungal activity against Candida albicans MTCC 9062; format: functional; in short: as §2
[2] = Lipophilicity, log P of the compound; format: physicochemical; settings: octanol/water
In short: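 Value is a calculated log P (clog P), computed rather than measured experimentally.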

[3] = Cytotoxicity in HEK cells assessed as inhibition of cell growth at 50 ug/ml incubated for 72 hrs by MTT assay; format: cell-based; settings: human, read-out: GI
In short: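 HEK cells were exposed to compound at 50 μg mL–1 for 72 h. Viability was taken from cellular conversion of MTT to formazan, using a non-radioactive cell proliferation kit.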

| SMILES | MIC [1] | MIC (Staphylococcus aureus) | MIC (Bacillus subtilis) | MIC (Bacillus cereus) | MIC (Escherichia coli) | MIC (Pseudomonas aeruginosa) | MIC (Klebsiella aerogenes) | MIC (Aspergillus niger) | MIC (Candida albicans) | logP [2] | inhibition at 72 h, 50 ug/ml [3] |
| --- | --- | --- | --- | --- | --- | --- | --- | --- | --- | --- | --- |
| O=Cc1cn(-c2ccc(O)cc2)nn1 | > 25 µg/mL |  |  |  |  |  |  |  |  |  |  |
| COc1ccc(-n2cc(C3C4=C(CC(C)(C)CC4=O)Oc4ccc5ccccc5c43)nn2)cc1 (configuration not stated) | 6.25 µg/mL (≈ 13.8 µM) | 6.25 µg/mL (≈ 13.8 µM) | 6.25 µg/mL (≈ 13.8 µM) | 3.12 µg/mL (≈ 6.91 µM) | 12.5 µg/mL (≈ 27.7 µM) | 6.25 µg/mL (≈ 13.8 µM) | 6.25 µg/mL (≈ 13.8 µM) | 3.12 µg/mL (≈ 6.91 µM) | 6.25 µg/mL (≈ 13.8 µM) | 4.53 | 21.2% |
| O=Cc1cn(-c2ccccc2)nn1 | 25 µg/mL (≈ 144 µM) |  |  |  |  |  |  |  |  |  |  |
| O=Cc1cn(-c2ccccc2Cl)nn1 | 25 µg/mL (≈ 120 µM) |  |  |  |  |  |  |  |  |  |  |
| O=C1CCCC2=C1C(c1cn(-c3ccccc3Cl)nn1)c1c(ccc3ccccc13)O2 (configuration not stated) | 25 µg/mL (≈ 58.4 µM) | > 100 µg/mL | > 100 µg/mL | > 100 µg/mL | 12.5 µg/mL (≈ 29.2 µM) | 50 µg/mL (≈ 117 µM) | 50 µg/mL (≈ 117 µM) | 12.5 µg/mL (≈ 29.2 µM) | > 100 µg/mL | 4.41 |  |
| O=Cc1cn(-c2ccc(Cl)cc2)nn1 | 6.25 µg/mL (≈ 30.1 µM) |  |  |  |  |  |  |  |  |  |  |
| CC1(C)CC(=O)C2=C(C1)Oc1ccc3ccccc3c1C2c1cn(-c2cccc(C(F)(F)F)c2)nn1 (configuration not stated) | > 25 µg/mL | 25 µg/mL (≈ 51.1 µM) | 50 µg/mL (≈ 102 µM) | 12.5 µg/mL (≈ 25.5 µM) | 100 µg/mL (≈ 204 µM) | 25 µg/mL (≈ 51.1 µM) | 25 µg/mL (≈ 51.1 µM) | 12.5 µg/mL (≈ 25.5 µM) | 100 µg/mL (≈ 204 µM) | 5.57 |  |
| O=C1CCCC2=C1C(c1cn(-c3ccc(O)cc3)nn1)c1c(ccc3ccccc13)O2 (configuration not stated) | > 25 µg/mL | > 100 µg/mL | > 100 µg/mL | > 100 µg/mL | > 100 µg/mL | > 100 µg/mL | > 100 µg/mL | > 100 µg/mL | > 100 µg/mL | 3.46 |  |
| O=Cc1cn(-c2cccc(C(F)(F)F)c2)nn1 | > 25 µg/mL |  |  |  |  |  |  |  |  |  |  |
| CC[C@@H](CO)NCCN[C@@H](CC)CO [ETHAMBUTOL] | 7.64 µg/mL (≈ 37.4 µM) |  |  |  |  |  |  |  |  |  |  |
| COc1ccccc1-n1cc(C2C3=C(CC(C)(C)CC3=O)Oc3ccc4ccccc4c32)nn1 (configuration not stated) | 12.5 µg/mL (≈ 27.7 µM) | > 100 µg/mL | > 100 µg/mL | 50 µg/mL (≈ 111 µM) | 25 µg/mL (≈ 55.4 µM) | > 100 µg/mL | > 100 µg/mL | > 100 µg/mL | 25 µg/mL (≈ 55.4 µM) | 4.53 |  |
| CO[C@H]1/C=C/O[C@@]2(C)Oc3c(C)c(O)c4c(O)c(c(/C=N/N5CCN(C)CC5)c(O)c4c3C2=O)NC(=O)/C(C)=C\C=C\[C@H](C)[C@H](O)[C@@H](C)[C@@H](O)[C@@H](C)[C@H](OC(C)=O)[C@@H]1C [RIFAMPIN] | 0.24 µg/mL (≈ 0.292 µM) |  |  |  |  |  |  |  |  |  |  |
| CC1(C)CC(=O)C2=C(C1)Oc1ccc3ccccc3c1C2c1cn(-c2ccc(Cl)cc2)nn1 (configuration not stated) | 3.12 µg/mL (≈ 6.85 µM) | 12.5 µg/mL (≈ 27.4 µM) | 12.5 µg/mL (≈ 27.4 µM) | 12.5 µg/mL (≈ 27.4 µM) | 12.5 µg/mL (≈ 27.4 µM) | 12.5 µg/mL (≈ 27.4 µM) | 12.5 µg/mL (≈ 27.4 µM) | 12.5 µg/mL (≈ 27.4 µM) | 12.5 µg/mL (≈ 27.4 µM) | 5.21 | 18.1% |
| CC1(C)CC(=O)C2=C(C1)Oc1ccc3ccccc3c1C2c1cn(-c2ccccc2Cl)nn1 (configuration not stated) | 25 µg/mL (≈ 54.8 µM) | 3.12 µg/mL (≈ 6.84 µM) | 6.25 µg/mL (≈ 13.7 µM) | 3.12 µg/mL (≈ 6.84 µM) | 3.12 µg/mL (≈ 6.84 µM) | 6.25 µg/mL (≈ 13.7 µM) | 12.5 µg/mL (≈ 27.4 µM) | 3.12 µg/mL (≈ 6.84 µM) | 3.12 µg/mL (≈ 6.84 µM) | 5.21 |  |
| COc1ccc(-n2cc(C=O)nn2)cc1 | 12.5 µg/mL (≈ 61.5 µM) |  |  |  |  |  |  |  |  |  |  |
| NNC(=O)c1ccncc1 [ISONIAZID] | 0.72 µg/mL (≈ 5.25 µM) |  |  |  |  |  |  |  |  |  |  |
| COc1ccc(-n2cc(C3C4=C(CCCC4=O)Oc4ccc5ccccc5c43)nn2)cc1 (configuration not stated) | 6.25 µg/mL (≈ 14.8 µM) | 3.12 µg/mL (≈ 7.37 µM) | 12.5 µg/mL (≈ 29.5 µM) | 3.12 µg/mL (≈ 7.37 µM) | 3.12 µg/mL (≈ 7.37 µM) | 6.25 µg/mL (≈ 14.8 µM) | 6.25 µg/mL (≈ 14.8 µM) | 3.12 µg/mL (≈ 7.37 µM) | 3.12 µg/mL (≈ 7.37 µM) | 3.73 | 22.2% |
| CC1(C)CC(=O)C2=C(C1)Oc1ccc3ccccc3c1C2c1cn(-c2ccccc2)nn1 (configuration not stated) | 12.5 µg/mL (≈ 29.7 µM) | 6.25 µg/mL (≈ 14.8 µM) | 25 µg/mL (≈ 59.3 µM) | 12.5 µg/mL (≈ 29.7 µM) | 12.5 µg/mL (≈ 29.7 µM) | 25 µg/mL (≈ 59.3 µM) | 6.25 µg/mL (≈ 14.8 µM) | 6.25 µg/mL (≈ 14.8 µM) | 25 µg/mL (≈ 59.3 µM) | 4.65 |  |
| O=C1CCCC2=C1C(c1cn(-c3ccccc3)nn1)c1c(ccc3ccccc13)O2 (configuration not stated) | 12.5 µg/mL (≈ 31.8 µM) | 3.12 µg/mL (≈ 7.93 µM) | 3.12 µg/mL (≈ 7.93 µM) | 3.12 µg/mL (≈ 7.93 µM) | 3.12 µg/mL (≈ 7.93 µM) | 3.12 µg/mL (≈ 7.93 µM) | 3.12 µg/mL (≈ 7.93 µM) | 3.12 µg/mL (≈ 7.93 µM) | 3.12 µg/mL (≈ 7.93 µM) | 3.85 |  |
| O=C(O)c1cn(C2CC2)c2cc(N3CCNCC3)c(F)cc2c1=O [CIPROFLOXACIN] |  | ≤ 6.25 µg/mL | ≤ 6.25 µg/mL | ≤ 6.25 µg/mL | ≤ 6.25 µg/mL | ≤ 6.25 µg/mL | ≤ 6.25 µg/mL |  |  |  |  |
| CC1(C)CC(=O)C2=C(C1)Oc1ccc3ccccc3c1C2c1cn(-c2ccc([N+](=O)[O-])cc2)nn1 (configuration not stated) | > 25 µg/mL | 12.5 µg/mL (≈ 26.8 µM) | 6.25 µg/mL (≈ 13.4 µM) | 6.25 µg/mL (≈ 13.4 µM) | 3.12 µg/mL (≈ 6.69 µM) | 12.5 µg/mL (≈ 26.8 µM) | 3.12 µg/mL (≈ 6.69 µM) | 6.25 µg/mL (≈ 13.4 µM) | 3.12 µg/mL (≈ 6.69 µM) |  |  |
| COc1ccccc1-n1cc(C=O)nn1 | > 25 µg/mL |  |  |  |  |  |  |  |  |  |  |
| OC(Cn1cncn1)(Cn1cncn1)c1ccc(F)cc1F [FLUCONAZOLE] |  |  |  |  |  |  |  | ≤ 3.12 µg/mL | ≤ 3.12 µg/mL |  |  |
| O=C1CCCC2=C1C(c1cn(-c3ccc([N+](=O)[O-])cc3)nn1)c1c(ccc3ccccc13)O2 (configuration not stated) | > 25 µg/mL | > 100 µg/mL | > 100 µg/mL | > 100 µg/mL | 50 µg/mL (≈ 114 µM) | 50 µg/mL (≈ 114 µM) | > 100 µg/mL | > 100 µg/mL | > 100 µg/mL |  |  |
| O=Cc1cn(-c2ccc([N+](=O)[O-])cc2)nn1 | > 25 µg/mL |  |  |  |  |  |  |  |  |  |  |
| CC1(C)CC(=O)C2=C(C1)Oc1ccc3ccccc3c1C2c1cn(-c2ccc(O)cc2)nn1 (configuration not stated) | > 25 µg/mL | 6.25 µg/mL (≈ 14.3 µM) | 6.25 µg/mL (≈ 14.3 µM) | 12.5 µg/mL (≈ 28.6 µM) | 3.12 µg/mL (≈ 7.13 µM) | 6.25 µg/mL (≈ 14.3 µM) | 6.25 µg/mL (≈ 14.3 µM) | 12.5 µg/mL (≈ 28.6 µM) | 3.12 µg/mL (≈ 7.13 µM) | 4.26 |  |
| NC(=O)c1cnccn1 [PYRAZINAMIDE] | 50.8 µg/mL (≈ 412 µM) |  |  |  |  |  |  |  |  |  |  |
| O=C1CCCC2=C1C(c1cn(-c3cccc(C(F)(F)F)c3)nn1)c1c(ccc3ccccc13)O2 (configuration not stated) | > 25 µg/mL | 6.25 µg/mL (≈ 13.5 µM) | 12.5 µg/mL (≈ 27.1 µM) | 25 µg/mL (≈ 54.2 µM) | 12.5 µg/mL (≈ 27.1 µM) | 6.5 µg/mL (≈ 14.1 µM) | 12.5 µg/mL (≈ 27.1 µM) | 50 µg/mL (≈ 108 µM) | 50 µg/mL (≈ 108 µM) | 4.77 |  |
| O=C1CCCC2=C1C(c1cn(-c3ccc(Cl)cc3)nn1)c1c(ccc3ccccc13)O2 (configuration not stated) | 3.12 µg/mL (≈ 7.3 µM) | 12.5 µg/mL (≈ 29.2 µM) | 50 µg/mL (≈ 117 µM) | 12.5 µg/mL (≈ 29.2 µM) | 12.5 µg/mL (≈ 29.2 µM) | 25 µg/mL (≈ 58.4 µM) | 12.5 µg/mL (≈ 29.2 µM) | > 100 µg/mL | > 100 µg/mL | 4.41 | 18.1% |
| COc1ccccc1-n1cc(C2C3=C(CCCC3=O)Oc3ccc4ccccc4c32)nn1 (configuration not stated) | 25 µg/mL (≈ 59 µM) | 6.25 µg/mL (≈ 14.8 µM) | 12.5 µg/mL (≈ 29.5 µM) | 25 µg/mL (≈ 59 µM) | 12.5 µg/mL (≈ 29.5 µM) | 6.25 µg/mL (≈ 14.8 µM) | 6.25 µg/mL (≈ 14.8 µM) | 12.5 µg/mL (≈ 29.5 µM) | 6.25 µg/mL (≈ 14.8 µM) | 3.73 |  |
